Data set [1] is described as follows: Solubility in water. Format: physicochemical. Particulars: buffer.
Another data set has as its target Albumin (Homo sapiens, UniProt P02768). The data set can be described thus: Binding affinity to human serum albumin. Particulars: isolated protein. It is filed as ADME.
For data set [2], the system named is HEK293. The experiment in a line: Inhibition of TLR2 expression in human HEK293 cells at 10 uM treated for 24 hrs measured after serum deprivation by Western blotting. Format: functional, cell-based. In short, it runs like this: (§1)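 HEK293 and TLR2-stably-transfected HEK293 cells in RPMI-1640 with 10% heat-inactivated FBS, 37 °C, 5% CO2; compound at 0, 10 or 100 uM for 24 h, then serum deprivation for 0, 12 or 24 h. Equal cell numbers lysed in RIPA buffer, 12% SDS-PAGE, nitrocellulose, anti-TLR2 immunoblot with GAPDH antibody, chemiluminescent detection; mean ± SEM of three independent experiments.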

Data set [3] concerns HEK293. The experiment in a line: Inhibition of TLR2 expression in human HEK293 cells at 100 uM treated for 24 hrs measured after serum deprivation by Western blotting. It is filed as functional, cell-based. Put shortly:
as §1
A general note: A western blot detects proteins with antibodies after separation by electrophoresis.

The test system of data set [4] is HEK293. The data set can be described thus: Inhibition of TLR2 expression in human HEK293 cells stably transfected with TLR2 at 10 uM treated for 24 hrs measured after serum deprivation by Western blotting. Format: functional, cell-based. In short, it runs like this:
as §1

Data set [5] relates to HEK293. The data set can be described thus: Inhibition of TLR2 expression in human HEK293 cells stably transfected with TLR2 at 100 uM treated for 24 hrs measured after serum deprivation by Western blotting. Format: functional, cell-based. In short, it runs like this: as §1
The target of data set [6] is Toll-like receptor 2 (Homo sapiens) (UniProt O60603). The experiment in a line: Inhibition of TLR2-mediated apoptosis in human HEK293 cells at 100 uM treated for 24 hrs measured after 12 hrs of serum deprivation by TUNEL assay. It is filed as cell-based. Put shortly: (§2)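 With or without 100 uM for 24 h, then serum deprivation 0, 12 or 24 h, in HEK293 or TLR2/HEK293 cells (RPMI-1640, 10% heat-inactivated FBS). Nucleosomal DNA fragmentation detected by in situ TUNEL kit; apoptotic and total cells counted in random fields to give percent apoptotic cells; mean ± SEM of three independent experiments.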

The target is the same in data set [7]. The data set can be described thus: Inhibition of TLR2-mediated apoptosis in human HEK293 cells at 100 uM treated for 24 hrs measured after 24 hrs of serum deprivation by TUNEL assay. Format: cell-based. Put shortly: as §2
The target is the same in data set [8]. The experiment in a line: Inhibition of TLR2-mediated apoptosis in human HEK293 cells stably transfected with TLR2 at 100 uM treated for 24 hrs measured after 12 hrs of serum deprivation by TUNEL assay. Format: cell-based. In short, it runs like this: as §2
Data set [9] has the same target. The experiment in a line: Inhibition of TLR2-mediated apoptosis in human HEK293 cells stably transfected with TLR2 at 100 uM treated for 24 hrs measured after 24 hrs of serum deprivation by TUNEL assay. It is filed as cell-based. Put shortly:
as §2

Data set [10] has the same target. The experiment in a line: Inhibition of TLR2 in human HEK293 cells stably transfected with TLR2 assessed as decrease in Akt phosphorylation level at Ser473 at 10 uM treated for 24 hrs measured after serum deprivation by Western blotting. It is filed as cell-based. In short, it runs like this: (§3)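 Parental HEK293 or TLR2/HEK293 cells (RPMI-1640, 10% heat-inactivated FBS, 37 °C, 5% CO2) exposed to 0, 10 or 100 uM for 24 h, then serum-deprived 0, 12 or 24 h. RIPA lysates of equal cell numbers run on 12% SDS-PAGE; phospho-Akt (Ser473) and total Akt probed by Western blot, milk block, primary antibody overnight at 4 °C.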

For data set [11] the target is unchanged. The data set can be described thus: Inhibition of TLR2 in human HEK293 cells stably transfected with TLR2 assessed as decrease in Akt phosphorylation level at Ser473 at 100 uM treated for 24 hrs measured after serum deprivation by Western blotting. Format: cell-based. Put shortly: as §3
The target is the same in data set [12]. The data set can be described thus: Inhibition of TLR2 in human HEK293 cells assessed as decrease in Akt phosphorylation level at Ser473 at 10 uM treated for 24 hrs measured after serum deprivation by Western blotting. It is filed as cell-based. Put shortly: as §3
The target is the same in data set [13]. The data set can be described thus: Inhibition of TLR2 in human HEK293 cells assessed as decrease in Akt phosphorylation level at Ser473 at 100 uM treated for 24 hrs measured after serum deprivation by Western blotting. It is filed as cell-based. Put shortly: as §3
For data set [14] the target is unchanged. The data set can be described thus: Inhibition of TLR2 in human HEK293 cells stably transfected with TLR2 assessed as decrease in GSK3-beta phosphorylation level at 10 uM treated for 24 hrs measured after serum deprivation by Western blotting. Format: cell-based. Put shortly: (§4)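 Cells given 0, 10 or 100 uM for 24 h before 0, 12 or 24 h serum deprivation; HEK293 and TLR2/HEK293 lines cultured in RPMI-1640 plus 10% heat-inactivated FBS. Harvested cells lysed in RIPA buffer, 12% SDS-PAGE, nitrocellulose transfer, immunoblotted for phospho-GSK3beta and total GSK3beta, ECL read-out; mean ± SEM, three independent experiments.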

The target is the same in data set [15]. The experiment in a line: Inhibition of TLR2 in human HEK293 cells stably transfected with TLR2 assessed as decrease in GSK3-beta phosphorylation level at 100 uM treated for 24 hrs measured after serum deprivation by Western blotting. It is filed as cell-based. In short, it runs like this: as §4
Data set [16] shares this target. The experiment in a line: Inhibition of TLR2 in human HEK293 cells assessed as decrease in GSK3-beta phosphorylation level at 10 uM treated for 24 hrs measured after serum deprivation by Western blotting. Format: cell-based. Put shortly:
as §4

The target is the same in data set [17]. The experiment in a line: Inhibition of TLR2 in human HEK293 cells assessed as decrease in GSK3-beta phosphorylation level at 100 uM treated for 24 hrs measured after serum deprivation by Western blotting. It is filed as cell-based. In short, it runs like this: as §4

Each structure is given as a SMILES string. The source made the active and inactive calls. The rule behind the calls is not given here.

Chain of Toll-like receptor 2 (Homo sapiens) (O60603 whole entry, the tested form may be a part): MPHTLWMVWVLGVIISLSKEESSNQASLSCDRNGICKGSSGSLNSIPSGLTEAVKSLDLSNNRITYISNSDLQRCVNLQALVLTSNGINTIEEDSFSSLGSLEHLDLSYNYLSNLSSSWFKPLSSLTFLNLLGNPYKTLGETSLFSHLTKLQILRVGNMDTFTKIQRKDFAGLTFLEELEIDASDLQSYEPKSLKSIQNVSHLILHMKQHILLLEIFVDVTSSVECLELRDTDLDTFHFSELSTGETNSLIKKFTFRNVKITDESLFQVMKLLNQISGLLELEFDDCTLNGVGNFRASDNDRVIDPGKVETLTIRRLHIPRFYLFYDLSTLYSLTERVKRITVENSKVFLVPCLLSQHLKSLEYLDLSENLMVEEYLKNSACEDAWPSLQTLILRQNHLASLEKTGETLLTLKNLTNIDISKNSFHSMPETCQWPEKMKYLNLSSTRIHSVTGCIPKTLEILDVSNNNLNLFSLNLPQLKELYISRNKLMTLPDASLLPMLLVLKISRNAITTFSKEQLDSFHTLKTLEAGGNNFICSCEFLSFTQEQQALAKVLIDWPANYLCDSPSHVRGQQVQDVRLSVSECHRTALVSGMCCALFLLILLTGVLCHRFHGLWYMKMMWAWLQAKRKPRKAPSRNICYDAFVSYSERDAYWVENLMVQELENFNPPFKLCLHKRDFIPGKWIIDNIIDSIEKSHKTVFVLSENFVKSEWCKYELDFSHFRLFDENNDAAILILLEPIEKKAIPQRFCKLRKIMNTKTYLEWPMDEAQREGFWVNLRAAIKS
Chain of Albumin (P02768 whole entry): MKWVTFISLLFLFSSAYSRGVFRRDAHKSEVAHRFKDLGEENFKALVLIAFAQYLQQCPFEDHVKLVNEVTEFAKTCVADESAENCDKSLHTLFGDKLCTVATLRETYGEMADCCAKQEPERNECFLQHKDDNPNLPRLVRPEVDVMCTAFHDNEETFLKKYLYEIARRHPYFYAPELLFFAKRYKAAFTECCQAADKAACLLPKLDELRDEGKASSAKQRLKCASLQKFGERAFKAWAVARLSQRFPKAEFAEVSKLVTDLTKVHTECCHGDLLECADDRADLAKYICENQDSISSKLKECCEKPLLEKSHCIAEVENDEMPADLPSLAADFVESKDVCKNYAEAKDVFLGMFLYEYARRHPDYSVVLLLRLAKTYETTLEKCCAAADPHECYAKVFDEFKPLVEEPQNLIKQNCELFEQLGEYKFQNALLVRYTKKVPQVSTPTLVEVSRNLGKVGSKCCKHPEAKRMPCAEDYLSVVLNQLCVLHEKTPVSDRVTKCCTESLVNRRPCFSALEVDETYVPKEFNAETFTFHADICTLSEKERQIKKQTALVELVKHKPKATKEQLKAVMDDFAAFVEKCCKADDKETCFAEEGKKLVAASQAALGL

For `O=C(O)CCCCCOc1ccc(/C=C/c2cc(O)cc(O)c2)cc1` [RESVERATROL HEXANOIC ACID], in data set [1], the solubility entry is “Soluble”. Further, the “fold change (FC)” value on Albumin stood at 40. The inhibition entry in the data set with HEK293 [2], with HEK293 [3], in the data set with HEK293 [4] and in the data set on HEK293 [5] was “Active” in each case. Moreover, the inhibition stood at 11% in data set [6], 25% in data set [7], 20% in data set [8] and 49% in [9]. In addition, the result in [10], in data set [11], in [14] and in data set [15] was Active. Further, the outcome in data set [12], in [13], in data set [16] and in [17] was inactive.
Turning to `O=C(O)COc1ccc(/C=C/c2cc(O)cc(O)c2)cc1`, the inhibition result in the data set with HEK293 [2], with HEK293 [3], in the data set with HEK293 [4] and in the data set with HEK293 [5] was “inactive” each time.

For orientation: inhibition means the relative decrease from the control value, in per cent.

The values above are taken from ChEMBL document CHEMBL1152955, “Synthetic resveratrol aliphatic acid inhibits TLR2-mediated apoptosis and an involvement of Akt/GSK3beta pathway” (Bioorg Med Chem, 2009).
